FAS-TE inh: FAS thioesterase (human) inhibition | P49327 | recombinant FAS-TE, OMFH fluorogenic substrate, fluorescence endpoint | inhibition, % at 15 µM | actives 0.67% (n = 360,000);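 active = compounds whose normalised, plate-corrected inhibition of enzyme fluorescence in the single-dose primary screen is 50% or more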;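 also: 0% = DMSO with enzyme and 100% = substrate without enzyme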
Runt-SMMHC FRET: blocks binding of human RUNX1 Runt domain to CBFb-SMMHC; Cerulean-Runt/Venus-CBFb-SMMHC FRET ratio 530/480, 1 h; inhibition, % at 20 µM; actives 0.74% (n = 220,000);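 active = mean inhibition across duplicate retests at 20 µM reaching about 50%, limit read from the data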;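 also: 0% = DMSO wells and 100% = wells with excess untagged CBFb-SMMHC; inhibitors lower the FRET ratio by blocking Runt binding to CBFb-SMMHC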
Calpain2 inh: inhibitors of pig calpain II; purified calpain II, fluorogenic peptide substrate, 30 min; inhibition, % at 16 µM; actives 0.37% (n = 220,000);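 active = inhibition above about 50%, limit read from the data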
Runt-CBFb FRET: blocks binding of human RUNX1 Runt domain to CBFb; Q01196+Q13951; Cerulean-Runt/Venus-CBFb FRET ratio 530/480, 1 h; inhibition, % at 20 µM; actives 0.46% (n = 220,000); AID 1496;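 active = inhibition over about 50% at 20 µM in the single-dose screen, limit read from the data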;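 also: 0% = DMSO wells and 100% = excess unlabeled CBFb competitor control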
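test system = Cerulean-tagged RUNX1 Runt domain (FRET donor) fusion protein | reagent = Venus-CBFb binding partner, 100 nM | incubation = protein complex preformed 1 h, compound exposure 1 h, room temperature, dark | detection = FRET fluorescence | read-out basis = loss of energy transfer signal | controls = 5 µM unlabeled CBFb as full-inhibition high control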
RanGTP-Imp inh: inhibitors of RanGTP-importin-beta interaction, primary screen, biochemical, FRET, CFP-Ran, YFP-importin-beta, homogeneous; actives 1.1% (n = 300,000); cell-free CFP-Ran/YFP-importin-beta FRET ratio; inhibition, % (test concentration not listed);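 active = more than half of the replicate wells show a fall in the fluorescence ratio signal beyond about 16%, limit read from the data, passing the limit was not always enough; inconclusive = exactly half of the replicate wells pass the set limit; inactive = fewer than half of replicates pass the limit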;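 also: 0% = DMSO wells and 100% = Ran loaded with GDP instead of GTP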
FAS-TE inh conf: confirmation of human fatty acid synthase thioesterase inhibitors. shares compounds with FAS-TE inh. recombinant FAS-TE, OMFH fluorogenic substrate, fluorescence. inhibition, % at 15 µM. actives 45% (n = 2,300);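 active = compounds inhibiting the enzyme by at least 50% at 15 µM in any one of the replicates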;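 also: 0% = enzyme with DMSO only and 100% = wells lacking enzyme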
* = called active by the depositor; ? = inconclusive; nt = not tested or not shown. An excerpt weighted towards active compounds, which were near 2.1% of everything screened.

SMILES | FAS-TE inh | Runt-SMMHC FRET | Calpain2 inh | Runt-CBFb FRET | RanGTP-Imp inh | FAS-TE inh conf
O=C1C[C@@H]2C(=O)N(c3ccccc3)C(=O)[C@@H]2[C@@H]2CN(S(=O)(=O)c3ccccc3)[C@@H](c3ccccc3)[C@H]12 | 2.3 | nt | nt | nt | nt | nt
Cc1nn(-c2ccccc2)c2c1C(c1ccc([N+](=O)[O-])cc1)N1C(=N2)C(=O)Nc2ccccc21 (stereo unspecified) | 79.1* | -7.6 | 5.0 | -4.7 | 0.9 | 1.4
NC(=O)C1CCN(C(=O)COc2ccc(Nc3ccccc3)cc2)CC1 | -3.4 | 0.6 | -5.2 | 3.9 | 6.3 | nt
O=C(Nc1nc2c(F)cccc2s1)C1CC1 | -5.7 | nt | nt | nt | ? | nt
C#CCNC(=O)C[C@@H]1C[C@@]2(C(=O)OCC)CCCC=C2N(Cc2ccc(Cl)cc2Cl)C1=O | 5.1 | nt | nt | nt | nt | nt
N#Cc1cc(-c2ccccc2)nc(Oc2ccc(Cl)cc2)n1 | 65.1* | 1.2 | -36.5 | 0.8 | -2.7 | 52.8*
COc1cc(N(C)C)c([N+](=O)[O-])cc1C(=O)NC(C)CNc1ccc([N+](=O)[O-])cc1Cl (stereo unspecified) | 70.5* | 2.4 | -73.8 | 2.5 | 0.5 | 59.2*
CC(=O)c1ccc(S(=O)(=O)Nc2ccc(C(=O)NCCCn3ccnc3)cc2)cc1 | -7.9 | nt | nt | nt | nt | nt
CS(=O)(=O)c1ccccc1C(=O)N(CCC1=CCCCC1)c1c(N)n(Cc2ccccc2)c(=O)[nH]c1=O | 1.7 | nt | nt | nt | -0.8 | nt
Cc1ccc2nc(N/C(N)=N/S(=O)(=O)c3ccc([N+](=O)[O-])cc3)nc(C)c2c1 | 67.0* | 2.7 | -65.3 | -0.9 | -0.5 | 55.0*
Cc1ccccc1NC(=S)N(Cc1ccco1)C(C)c1ccccn1 (stereo unspecified) | 1.2 | -2.3 | -7.6 | 2.4 | 3.0 | nt
COC(=O)c1c(NC(=O)Cn2cc([N+](=O)[O-])cn2)sc2c1CCC2 | 51.3* | -0.6 | 17.0 | -1.8 | -0.2 | 11.9
O=C(CC(=O)N/N=C\c1ccc([N+](=O)[O-])cc1)NCCc1ccccc1 | 52.5* | 3.8 | 18.3 | 0.0 | 0.7 | 50.2*
Cc1ccc(NC(=S)N(Cc2cccs2)Cc2cc3cc(C)ccc3[nH]c2=O)cc1 | 71.9* | 6.2 | -28.8 | -0.1 | 1.7 | 29.0
CC(C)CC(NC(=O)c1ccc(Cl)cc1)C(=O)OCc1cc([N+](=O)[O-])cc2c1OCOC2 (stereo unspecified) | 52.1* | 1.8 | 15.6 | 1.4 | 1.4 | 37.2
COc1cc(/C=C2\SC(=O)N(Cc3ccc(Cl)cc3)C2=O)cc([N+](=O)[O-])c1O | 72.3* | -15.1 | 5.2 | -5.7 | nt | 38.3
COc1ccc([C@H]2CC(=O)C=C(c3ccc(C)c([N+](=O)[O-])c3)C2)cc1 | 76.4* | nt | nt | nt | nt | 80.7*
COc1ccc(-c2nn(-c3ccccc3)cc2/C=N/NC(=S)NC(C)C)cc1OC | 55.6* | 3.3 | -54.5 | -3.5 | -2.8 | 14.8
O=C(O)CCN(CC(=O)c1ccc(Cl)cc1)S(=O)(=O)c1ccc([N+](=O)[O-])cc1 | 74.6* | nt | nt | nt | nt | 71.8*
Cc1ccc(NC(=S)N=Nc2c(O)n(C)c3ccc(S(=O)(=O)N4CCOCC4)cc23)cc1 | 58.9* | -2.6 | -20.7 | -2.6 | 5.4 | 27.5
CCCC(=O)Nc1ccc(S(=O)(=O)Nc2cc(OC)ncn2)cc1 | -4.1 | nt | nt | nt | 1.0 | nt
O=C(C[C@H]1C[C@H](C(=O)N2CCOCC2)[C@@]2(CCC3CCCC3)c3[nH]c4ccc(Cl)cc4c3CCN2C1=O)NCCCn1ccnc1 | 54.6* | nt | nt | nt | nt | 23.3
Cc1cccn2c(=O)c3cc(C(=O)NCCCN4CCOCC4)n(C)c3nc12 | nt | 3.4 | nt | 0.2 | nt | nt
COc1ccc(-c2nn(-c3ccccc3)cc2C(=O)N2CCN(S(=O)(=O)c3ccccc3C#N)CC2)cc1 | 23.0 | nt | nt | nt | 4.4 | nt
Cc1ccc(C2Cc3cc(O)c(O)cc3CN2)cc1 (stereo unspecified) | -7.1 | nt | nt | nt | 0.4 | nt
SMILES | FAS-TE inh | Runt-SMMHC FRET | Calpain2 inh | Runt-CBFb FRET | RanGTP-Imp inh | FAS-TE inh conf
CC1(C)CC(=O)C=C(c2ccc(COC(=O)c3ccccc3)cc2)C1=O | 64.1* | nt | nt | nt | nt | 43.2*
COc1cc(/C=C2\SC(=O)N(Cc3ccc(F)cc3)C2=O)cc([N+](=O)[O-])c1O | 68.2* | -12.6 | -8.7 | 0.5 | -4.7 | 36.6
Cc1cc(OCC(=O)NNC(=O)c2cccnc2)cc(C)c1Cl | 1.2 | nt | nt | nt | nt | nt
CCN(CC)S(=O)(=O)c1ccc(N2CCOCC2)c(NC(=O)c2ccc3ccccc3c2)c1 | 51.8* | 1.1 | -14.7 | -3.1 | 0.1 | 21.8
O=C(NCC(=O)N1CCN(Cc2c(F)cccc2Cl)CC1)c1cccc(Cl)c1 | 1.8 | nt | nt | nt | nt | nt
CC(=O)c1sc(-c2ccccc2Cl)nc1C | -3.2 | -0.7 | 4.5 | -1.4 | -0.2 | nt
Cc1c(-c2ccccc2)oc2c(C(=O)N3CCN(c4ccc([N+](=O)[O-])cc4)CC3)cccc2c1=O | 60.2* | -10.4 | -40.4 | -2.2 | 0.6 | 10.2
CCc1nc2c(OCc3ccc(Cl)cc3)cccn2c1N(C=O)Cc1ccccc1 | 63.8* | nt | nt | nt | nt | 71.2*
O=C(O)c1ccc2nc(-c3ccccc3)sc2c1 | -7.9 | 2.4 | -18.6 | -1.1 | -1.9 | nt
N#CC(C#N)=C1C=CC=CN1/C(=C\c1ccccc1Cl)C(=O)c1ccccc1 | 22.1 | 33.3 | -86.1 | 40.3 | nt | nt
NC(=O)c1ccc(NC(=O)CCC(=O)N2CCN(S(=O)(=O)c3ccc(Cl)cc3)CC2)cc1 | 3.5 | 1.2 | 21.6 | 2.4 | 8.0 | nt
CC(C)(C)C(=O)N1CCN(c2ccc([N+](=O)[O-])c(-n3nc(-c4ccccc4)c4ccccc4c3=O)c2)CC1 | 73.9* | -5.0 | -40.9 | -5.9 | 0.1 | 9.1
Cc1ccc(S(=O)(=O)N(C)C)cc1NC(=S)NC(C)CCCC(C)C (stereo unspecified) | 58.3* | 0.2 | 12.6 | -2.4 | 3.1 | 53.1*
O=C(Cn1c(=O)oc2ccc(Cl)cc21)Nc1ccon1 | -3.9 | nt | nt | nt | -0.9 | nt
COc1ccc(N2C(=O)N3[C@H](c4ccc(Cl)cc4)[C@@H]4C(=O)N(C5CCCCC5)C(=O)[C@@H]4[C@]3(Cc3ccc(Cl)cc3)C2=O)cc1 | 87.9* | nt | nt | nt | -1.0 | 28.8
CCOc1ccc(CCNC(=O)c2cccs2)cc1OCC | -7.2 | nt | nt | nt | -2.6 | nt
O=C1C2ON(c3ccccc3)C(c3cccnc3)C2C(=O)N1c1ccccc1 (stereo unspecified) | 0.0 | 0.9 | -32.8 | -0.8 | -2.1 | nt
CC(C)c1ccc(NC(=O)C2Cc3c(-c4cccc(F)c4)ccnc3O2)cc1 (stereo unspecified) | 50.0* | nt | nt | nt | nt | 42.3

High-throughput results (PubChem)
